# Calls of active or inactive are those of the source.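 Rule for the calls, unless noted: active = inhibition above 20% together with a positive visual image hit; inconclusive = visual image hit but inhibition not above 20%; inactive = no visual image hit.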
# What was measured:
# [1] = inhibitors of TNFa-induced NFkB p65 translocation, primary screen, imaging, HUVEC, MLSMR starter and 10KST1 sets (AID 438); details: HUVEC TNFa-induced p65 nuclear translocation; cell count: measured here: nuclei count (cytotoxicity indicator), at 2.08 µM; inhibition: at 2 µM, stronger effect = higher value, 0% TNFa-plus-vehicle, 100% no-TNFa wells;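 note: compound added about 3h40 before a 20 min TNFalpha stimulation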;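 for inhibition: signal is the nuclear over cytoplasmic p65 intensity ratio per well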
# [2] = inhibitors of E-selectin induction by TNFa, primary screen, imaging, HUVEC, immunofluorescence, MLSMR starter and 10KST1 sets (AID 487;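 active = visually confirmed hit in the image check and inhibition above 20%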;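 for inhibition: signal is fraction of cell area covered by stained E-selectin grains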;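 for nuclei count: 100% = median nuclei count of all wells on the same plate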); details: HUVEC TNFalpha-induced E-selectin immunofluorescence imaging, at 2 µM; inhibition: stronger effect = higher value; nuclei count: measured here: cell number, toxicity
# [3] = DUSP6 inhibitors restoring Erk phosphorylation by chemical complementation, primary imaging in DUSP6-transfected HeLa (AID 609;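 active = compounds giving at least 50% inhibition in the cell-based MKP-3 phosphatase rescue imaging test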;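 for inhibition: phospho-Erk level distribution per well compared with pooled transfected vehicle control wells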); details: HeLa MKP-3 transfected, phospho-Erk imaging KS statistic, at 10 µM, cells stimulated with TPA for 15 min
# [4] = target: Dual specificity protein phosphatase 6 (Homo sapiens) (UniProt Q16828); assay: as above; details: HeLa MKP-3 transfected, phospho-Erk imaging KS statistic; at 10 µM; stronger effect = higher value; cells stimulated with TPA for 15 min
# Dual specificity protein phosphatase 6 (Homo sapiens), sequence (Q16828 whole entry, looked up): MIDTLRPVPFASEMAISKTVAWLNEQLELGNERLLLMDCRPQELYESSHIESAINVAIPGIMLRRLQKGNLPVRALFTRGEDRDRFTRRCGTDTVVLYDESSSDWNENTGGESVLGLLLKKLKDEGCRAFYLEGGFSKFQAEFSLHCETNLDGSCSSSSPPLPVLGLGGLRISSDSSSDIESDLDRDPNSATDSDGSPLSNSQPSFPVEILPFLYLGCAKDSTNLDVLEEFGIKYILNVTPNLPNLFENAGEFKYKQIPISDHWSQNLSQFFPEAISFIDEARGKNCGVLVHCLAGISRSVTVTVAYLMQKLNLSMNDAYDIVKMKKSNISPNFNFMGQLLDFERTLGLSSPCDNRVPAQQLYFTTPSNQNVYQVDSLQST
# [5] = target: Voltage-gated potassium channel subunit beta-2 (Rattus norvegicus) (UniProt P62483); assay: KvBeta enzyme negative modulators, primary screen, biochemical, NADPH fluorescence (AID 622;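 active = fluorescence slope higher than the sample average by over 3 SD, cut at about -0.22 in these data, passing the limit was not always enough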;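 note: slope of raw intensity against log time taken from 70 to 1610 s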); details: recombinant KvBeta, 4-cyanobenzaldehyde reduction, at 10 µM, stronger effect = higher value
# Voltage-gated potassium channel subunit beta-2 (Rattus norvegicus), sequence (P62483 whole entry, looked up): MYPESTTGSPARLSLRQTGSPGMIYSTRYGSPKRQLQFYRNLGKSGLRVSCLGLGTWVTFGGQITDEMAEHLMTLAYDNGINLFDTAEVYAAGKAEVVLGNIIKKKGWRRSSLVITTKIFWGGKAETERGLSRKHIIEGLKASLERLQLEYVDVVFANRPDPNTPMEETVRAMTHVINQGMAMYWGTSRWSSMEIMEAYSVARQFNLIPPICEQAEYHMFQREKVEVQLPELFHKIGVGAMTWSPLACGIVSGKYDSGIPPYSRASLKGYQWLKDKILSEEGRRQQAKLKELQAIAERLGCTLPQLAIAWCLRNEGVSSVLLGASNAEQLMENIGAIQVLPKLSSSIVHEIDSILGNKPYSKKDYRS
# [6] = target: Voltage-gated potassium channel subunit beta-2 (Rattus norvegicus) (UniProt P62483); assay: KvBeta positive modulators, primary screen, biochemical, NADPH fluorescence (AID 623;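 active = NADPH fluorescence slope more negative than the mean of all samples by about 3 SD, 99.7% confidence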;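 note: fluorescence intensity change per second fitted from 20 to 320 s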); details: Recombinant KvBeta, NADPH fluorescence decrease slope, 10 min; at 10 µM; stronger effect = lower value
# [7] = target: Muscarinic acetylcholine receptor M4 (Homo sapiens) (UniProt P08173); assay: compounds altering M4/GIRK thallium flux, either direction, primary screen, M4 allosteric agonist project, cell-based, HEK293 M4/GIRK, BTC-AM (AID 625;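 active = fluorescence slope after compound addition differing from the mean of all tested samples at 99.7% confidence, mostly higher but some lower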;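 note: thallium influx through GIRK channels coupled to M4 in HEK293 cells with BTC-AM dye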); details: at 10 µM, actives lie on both sides
# Muscarinic acetylcholine receptor M4 (Homo sapiens), sequence (P08173 whole entry, looked up): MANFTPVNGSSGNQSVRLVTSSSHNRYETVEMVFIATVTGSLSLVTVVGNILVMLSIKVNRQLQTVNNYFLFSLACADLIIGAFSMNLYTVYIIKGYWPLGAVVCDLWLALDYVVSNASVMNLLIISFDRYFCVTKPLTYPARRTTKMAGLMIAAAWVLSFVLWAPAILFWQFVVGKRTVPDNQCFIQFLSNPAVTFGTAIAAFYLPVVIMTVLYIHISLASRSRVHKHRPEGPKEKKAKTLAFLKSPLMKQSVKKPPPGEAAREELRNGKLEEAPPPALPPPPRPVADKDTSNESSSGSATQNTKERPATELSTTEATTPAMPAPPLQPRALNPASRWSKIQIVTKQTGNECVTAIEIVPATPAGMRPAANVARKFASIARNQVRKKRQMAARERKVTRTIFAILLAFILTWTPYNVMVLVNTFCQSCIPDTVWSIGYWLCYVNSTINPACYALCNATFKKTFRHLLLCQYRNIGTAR
# Method in brief: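 Material – HEK293 cells with M4 receptor and GIRK channels · Buffer or medium – pH 7.3 thallium assay buffer · Doses – one dose, 10 µM final · Timing – cells overnight at 37 °C, BTC-AM loading 1 h, reads 2 min total · Measured by – kinetic fluorescence with BTC-AM dye · Controls – carbachol and DMSO controls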
# [8] = inhibitors of larval lipid processing in zebrafish, primary screen, whole organism, PED6 fluorescence, gall bladder and intestine (AID 686;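 active = a full or partial loss of lipid-probe fluorescence in the fish gall bladder, intestine or both, judged by eye; inactive = no fluorescence loss, or compound toxic to the fish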;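 note: larvae 5 to 7 days old with five fish per well; signal comes from phospholipase A2 cleavage of quenched PED6 carried via bile; overnight exposure to compound and PED6 before scoring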); details: Zebrafish larvae PED6 lipid processing, fluorescence scoring; screened at 20 µM (by protocol)
# Method in brief: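 system = live zebrafish larvae aged 5-7 days, whole organism | probe or stimulus = ingested quenched lipid PED6 at 100 nM | doses = 20 µM single dose | timing = overnight exposure | detection = fluorescence microscopy with visual scoring of gall bladder and intestine | read-out = visual per-well fluorescence inhibition score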
# [9] = inhibitors of Chlamydomonas gravitaxis, primary screen, whole organism, Chlamydomonas reinhardtii, WT vs cilia-less mutant, absorbance, 96-well (AID 463189;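 active = inhibition at or above 50% relative to wild type and mutant plate controls; inactive = inhibition below 50%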;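 note: 0% = wild type cc124 cells in DMSO and 100% = ciliumless bld1 mutant cells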); details: OD600 absorbance, 2 days, at 10 µM, stronger effect = higher value
# [10] = measured here: cell density z-score
# [11] = measured here: nuclear c-Myc green intensity z-score
# [12] = measured here: nuclear pErk red intensity z-score, stronger effect = higher value
SMILES,cell count [1],inhibition [1],inhibition [2],nuclei count [2] [%],"z-score [3, 10]","z-score [3, 11]","z-score [3, 12]",inhibition [4],fluorescence slope [5],NADPH fluorescence slope [6],fluorescence slope [7],outcome [8],inhibition [9]
CC1(C(=O)CSc2ncn[nH]2)CCC(=O)O1 (stereo unspecified),643,19.2% (inactive),21.4% (inactive),93.2,-1.6,1.61,0.596,7.21% (inactive),-0.544 (inactive),-5.7e-05 (inactive),0.00624 (inactive),inactive,29.1% (inactive)
c1nc(NC2CCCCC2)c2[nH]cnc2n1,743,-1.9% (inactive),-76.5% (inactive),168,-1.06,0.0486,-0.156,9.91% (inactive),-0.483 (inactive),-6.4e-05 (inactive),0.00575 (inactive),inactive,3.23% (inactive)
C=CCN(CC=C)c1nc2ccccc2nc1C(C#N)C(=O)OC(C)C (stereo unspecified),639,-6.1% (inactive),-48.1% (inactive),173,-0.0253,-0.36,0.934,-13.3% (inactive),-0.467 (inactive),-4.8e-05 (inactive),0.00206 (inactive),inactive,7.18% (inactive)
CCOC(=O)C1CCN(c2ncnc3c2cnn3-c2ccc(OC)cc2)CC1,680,-2.1% (inactive),-138% (inactive),191,0.032,-0.586,0.421,13.4% (inactive),-0.405 (inactive),-3.9e-05 (inactive),0.00612 (inactive),inactive,-3.46% (inactive)
CCc1nc2n[nH]c(N)c2c2c1CCCC2,410,-3% (inactive),-224% (inactive),194,1.38,-1.2,-1.94,5.42% (inactive),-0.476 (inactive),-5.3e-05 (inactive),0.00476 (inactive),inactive; toxic,2.25% (inactive)
CC(C)C(=O)N1CCN(c2nc(-c3ccccc3)c3c(c2C#N)CC(C)(C)OC3)CC1,607,-3.4% (inactive),-9.6% (inactive),163,0.152,0.868,-0.257,-2.29% (inactive),-0.366 (inactive),-2.4e-05 (inactive),0.00797 (inactive),inactive,26.8% (inactive)
O=C(CN1C(=O)c2ccccc2S1(=O)=O)NCCSCc1ccco1,373,-5.5% (inactive),-25.2% (inactive),142,0.363,0.199,0.301,20.2% (inactive),-0.457 (inactive),-0.000137 (inactive),0.00395 (inactive),inactive,-7.41% (inactive)
Cc1ccc2cc(CNC(C)(C)C)c(=O)[nH]c2c1,632,-4.2% (inactive),-5% (inactive),141,-0.205,-0.75,-0.413,7.7% (inactive),-0.493 (inactive),-3.2e-05 (inactive),0.00705 (inactive),inactive,2.56% (inactive)
CSc1nncc(=O)[nH]1,642,1.5% (inactive),-96.8% (inactive),160,0.525,-0.545,-0.327,6.51% (inactive),-0.452 (inactive),-4.4e-05 (inactive),0.00648 (inactive),inactive,-3.84% (inactive)
N#CC(C#N)C(c1ccsc1)c1c(-c2ccccc2)[nH][nH]c1=O (stereo unspecified),712,-0.5% (inactive),-88.8% (inactive),169,0.118,-0.0424,0.886,-4.27% (inactive),-0.495 (inactive),-6.9e-05 (inactive),0.00622 (inactive),inactive,3.19% (inactive)
COC(=O)C(C)Sc1nc2c(c(=O)n(C)c(=O)n2C)n1CCC(C)C (stereo unspecified),630,0.3% (inactive),-5.5% (inactive),179,0.304,-0.191,-1.37,3.42% (inactive),-0.42 (inactive),-1.8e-05 (inactive),0.00499 (inactive),inactive,4.36% (inactive)
CCC(=O)N(Cc1cccs1)C1CCOC(C)(C)C1 (stereo unspecified),541,6.5% (inactive),6.3% (inactive),166,0.577,-0.186,0.0071,1.9e-07% (inactive),-0.389 (inactive),-3e-05 (inactive),0.00514 (inactive),inactive,11.9% (inactive)
C=C(C)CSc1nnc2n(C)c(=O)c3c4c(sc3n12)CCC4,334,8.5% (inactive),-1.8% (inactive),118,1.02,-0.186,-0.897,15.4% (inactive),-0.438 (inactive),-0.000119 (inactive),0.00483 (inactive),inactive,41.8% (inactive)
COC(=O)/C=c1/s/c(=C(\C#N)C(=O)NCc2ccco2)n(-c2ccccc2)c1=O,395,0.2% (inactive),-54.5% (inactive),129,-0.296,-0.55,-0.453,1.48% (inactive),-0.455 (inactive),-3.8e-05 (inactive),0.00374 (inactive),inactive,45.7% (inactive)
COc1ccc(C2C(C#N)=C(C)NC3=C2C(=O)c2ccccc23)cc1 (stereo unspecified),678,0.7% (inactive),-27.5% (inactive),145,1.09,1.69,-1.69,21.8% (inactive),-0.5 (inactive),-4.8e-05 (inactive),0.00419 (inactive),inactive,-2.6% (inactive)
N#Cc1c2c(c(-c3ccccc3)[nH]c1=O)CCCC2,580,-9.4% (inactive),-88.6% (inactive),140,-0.665,-0.156,-4.21,16.5% (inactive),-0.377 (inactive),-0.000105 (inactive),0.00448 (inactive),inactive,-4.11% (inactive)
C[N+]1(CCNC(=O)/C=N/O)CCCCC1,468,-0.1% (inactive),-76.5% (inactive),147,-1.04,0.313,0.488,-0.624% (inactive),-0.42 (inactive),-2.5e-05 (inactive),0.00534 (inactive),inactive,13.4% (inactive)
CCN(CC)Cc1cc(C(C)=O)ccc1OCC(C)C,639,1.8% (inactive),3.7% (inactive),164,-0.466,0.382,-0.997,-5.62% (inactive),-0.462 (inactive),-4.7e-05 (inactive),0.00565 (inactive),inactive,29.4% (inactive)
O=C(C1CCCCC1)N1CCCn2c1nc1ccccc12,466,-4.2% (inactive),40.4% (inactive),93.7,0.0435,0.0435,-0.166,-0.233% (inactive),-0.481 (inactive),-3.7e-05 (inactive),0.00633 (inactive),inactive,-20.3% (inactive)
O=C(COc1ccc(Cl)cc1)Nc1ccccc1CO,590,-0.5% (inactive),-9.8% (inactive),120,1.01,0.534,-0.247,5.42% (inactive),-0.435 (inactive),-0.000143 (inactive),0.00526 (inactive),inactive,-8.26% (inactive)
CCc1nc2n[nH]c(N)c2c2c1CSC(C)(C)C2,644,-0.8% (inactive),-44.1% (inactive),168,-1.43,0.647,2.27,-15% (inactive),-0.458 (inactive),-5.1e-05 (inactive),0.00446 (inactive),inactive,12.1% (inactive)
CC1(C)Cc2[nH]c(=O)c(C#N)cc2CS1,595,-11.1% (inactive),-93.7% (inactive),149,0.698,-0.413,1.37,-0.233% (inactive),-0.435 (inactive),-0.000124 (inactive),0.00467 (inactive),inactive,3.23% (inactive)
COc1ccc(CSc2nnc3n(C)c(=O)c4c5c(sc4n23)CCCC5)cc1,563,-1.3% (inactive),-140% (inactive),184,0.888,-0.948,-1.27,17.8% (inactive),-0.41 (inactive),-1.6e-05 (inactive),0.00522 (inactive),inactive,1.97% (inactive)
COc1ccccc1NC(=O)Nc1nnc(C(C)C)s1,702,-3.3% (inactive),-24.3% (inactive),157,-0.239,-0.311,0.0371,-5.81% (inactive),-0.476 (inactive),-1.2e-05 (inactive),0.00885 (inactive),inactive,3.73% (inactive)
O=C(NCCCNCc1ccccc1)/C(=N\O)c1ccccc1,518,-4.7% (inactive),-1% (inactive),164,-0.176,1.16,0.402,15.9% (inactive),-0.401 (inactive),-5.4e-05 (inactive),0.00368 (inactive),inactive,7.18% (inactive)
COc1ccc(-n2ncc3c(Nc4cccc(C)c4)ncnc32)cc1,629,-11.3% (inactive),-122% (inactive),182,1.43,1.07,-1.65,11.4% (inactive),-0.319 (inactive),-1.2e-05 (inactive),0.00486 (inactive),inactive,3.81% (inactive)
CCOc1ccc(/C(O)=C2/C(=O)C(=O)N(c3cc(C)on3)C2c2ccc(C(=O)OC)cc2)cc1 (stereo unspecified),391,-0.4% (inactive),-27.6% (inactive),105,-0.142,1.45,-0.188,9.37% (inactive),-0.419 (inactive),-1.9e-05 (inactive),0.00438 (inactive),inactive,11.4% (inactive)

# From PubChem BioAssay
